Reference: PubChem BioAssay AID651654 (Broad Institute, 2012)
Several values for one entry are separate records, joined by “and”; a condition that tells them apart may be missing. Equal entries are not always repeated. In all, about 360,000 compounds went through this assay and about 740 (0.21%) were called active.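 The calls were made as follows: active = mean lysis activity across replicates of at least 80%, whatever share of replicates individually reach that level; inactive = mean lysis activity below 80%.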 The list comes from a sample in which actives are over-represented; it also holds similar structures and randomly drawn compounds. The source holds several records for some structures; these can differ, active in one and inactive in another.

assay: fungicidal lysis via adenylate kinase leakage – AK release luminescence, single concentration, primary screen (AID 651654); conditions: C. neoformans lysis, 4 h, at 15 µM, stronger effect = higher value
Summary of the method: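 Signal: Adenylate kinase release luminescence | Assay system: Log-phase Cryptococcus neoformans yeast cells | Input: Cells at 5 × 10^6 per mL | Buffer or medium: Fresh YPD growth medium | Compound: Single dose | Schedule: Static 4 h at 37 °C with compound, 1 h detection | Controls: Clomiphene | Read-out: Luminescence rise reflecting yeast cell lysis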

| SMILES | lysis activity |
| --- | --- |
| C[C@H]1CN([C@@H](C)CO)C(=O)CCCn2nncc2CO[C@H]1CN(C)C(=O)Oc1ccccc1 | -2.79% (inactive) and -0.658% (inactive) and 0.85% (inactive) |
| COc1cccc(C(c2nnnn2-c2ccc3c(c2)OCCO3)N2CCC3(CC2)C(=O)NCN3c2ccccc2)c1OC (stereo not given) | -24.5% (inactive) |
| O=C(Cc1ccccc1)N1CCCCN2[C@H](C1)[C@H](c1ccc(C#CC3(O)CCCC3)cc1)[C@@H]2CO | -1.31% (inactive) |
| C[C@H](CO)N1C[C@H](C)[C@H](CN(C)C(=O)Oc2ccc3ccccc3c2)OCc2cnnn2CCCC1=O | -8.92% (inactive) |
| C[C@H]1CN([C@@H](C)CO)C(=O)CCCn2nncc2CO[C@H]1CN(C)C(=O)Oc1cccc2ccccc12 | 5.65% (inactive) and 82.4% (active) and -0.095% (inactive) |
